Data from ChEMBL document CHEMBL1139534, “Inhibition of herpes simplex virus thymidine kinases by 2-phenylamino-6-oxopurines and related compounds: structure-activity relationships and antiherpetic activity in vivo” (J Med Chem, 2005).
pIC50, pKi: −log10 of the molar value.

Assays:
Thymidine kinase [1] = molecular target: T1, Thymidine kinase (Human herpesvirus 1 (strain SC16) (HHV-1) (Human herpes simplex virus1), UniProt P06479); experiment: Inhibitory concentration against herpes simplex virus type 1 thymidine kinase
T1 sequence (P06479 whole entry): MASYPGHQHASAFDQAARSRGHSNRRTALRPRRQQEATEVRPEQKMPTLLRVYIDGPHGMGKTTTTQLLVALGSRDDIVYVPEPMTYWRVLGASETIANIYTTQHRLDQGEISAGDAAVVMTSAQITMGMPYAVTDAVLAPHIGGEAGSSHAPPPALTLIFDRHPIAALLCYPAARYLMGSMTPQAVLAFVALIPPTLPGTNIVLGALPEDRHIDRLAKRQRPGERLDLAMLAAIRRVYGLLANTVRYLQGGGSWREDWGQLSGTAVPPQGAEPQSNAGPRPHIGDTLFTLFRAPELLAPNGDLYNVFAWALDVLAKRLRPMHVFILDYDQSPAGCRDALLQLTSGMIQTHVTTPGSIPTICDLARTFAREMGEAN

Thymidine kinase [2] = molecular target: T2, Thymidine kinase (Human herpesvirus 2, UniProt Q6L709); experiment: Inhibitory concentration against herpes simplex virus type 2 thymidine kinase; set-up: species or system Human alphaherpesvirus 2
T2 sequence (Q6L709 whole entry): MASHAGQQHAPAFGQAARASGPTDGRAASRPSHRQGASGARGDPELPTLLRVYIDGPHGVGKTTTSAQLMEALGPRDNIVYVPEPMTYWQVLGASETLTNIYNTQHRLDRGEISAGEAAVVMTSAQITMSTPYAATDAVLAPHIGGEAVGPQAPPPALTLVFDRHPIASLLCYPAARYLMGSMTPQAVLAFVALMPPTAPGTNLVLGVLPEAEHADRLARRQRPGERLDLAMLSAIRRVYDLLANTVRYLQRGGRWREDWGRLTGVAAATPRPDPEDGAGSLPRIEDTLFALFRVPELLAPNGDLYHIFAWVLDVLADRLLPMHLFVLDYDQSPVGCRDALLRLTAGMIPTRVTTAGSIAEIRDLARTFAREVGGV
Procedure, shortened: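 Recombinant His-tagged HSV-2 TK expressed in E. coli, Ni-NTA purified. Products captured on DEAE paper and counted by scintillation. Inhibitor diluted from DMSO stocks, at least five concentrations in duplicate; IC50 is the concentration halving activity.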

Mus musculus [3] = experiment: Effect on HSV-1 encephalitis in mice following intraperitoneal dosage at 200 mg/kg; expressed as number of survivors/10; assay type: functional
Procedure, shortened: (§1)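 Female BALB/c mice, 6 weeks old, groups of 10, anesthetized with ketamine/xylazine. Corneas lightly scratched, then 10⁶ PFU per eye applied in culture medium (HSV-1 McKrae or HSV-2 G, Vero-grown). Compound given ip as corn-oil suspension, 0.1 mL, twice daily for 5 days; vehicle controls. Mice alive at 30 days counted survivors; day of death recorded for the rest.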

Mus musculus [4] = experiment: Effect on HSV-2 encephalitis in mice following intraperitoneal dosage at 200 mg/kg; expressed as mean day of death; assay type: functional; procedure, shortened: as §1
Mus musculus [5] = experiment: Effect on HSV-2 encephalitis in mice following intraperitoneal dosage at 400 mg/kg; expressed as mean day of death; assay type: functional; procedure, shortened: as §1
Mus musculus [6] = experiment: Effect on HSV-1 encephalitis in mice following intraperitoneal dosage at 400 mg/kg; expressed as number of survivors/10; assay type: functional; procedure, shortened: as §1
Mus musculus [7] = experiment: Effect on HSV-1 encephalitis in mice following intraperitoneal dosage at 400 mg/kg; expressed as mean day of death; assay type: functional; procedure, shortened: as §1
Mus musculus [8] = experiment: Effect on HSV-2 encephalitis in mice following intraperitoneal dosage at 200 mg/kg; expressed as number of survivors/10; assay type: functional; procedure, shortened: as §1
Mus musculus [9] = experiment: Effect on HSV-2 encephalitis in mice following intraperitoneal dosage at 100 mg/kg; expressed as number of survivors/10; assay type: functional; procedure, shortened: as §1
Mus musculus [10] = experiment: Effect on HSV-2 encephalitis in mice following intraperitoneal dosage at 400 mg/kg; expressed as number of survivors/10; assay type: functional; procedure, shortened: as §1
Mus musculus [11] = experiment: Effect on HSV-1 encephalitis in mice following intraperitoneal dosage at 100 mg/kg; expressed as mean day of death; assay type: functional; procedure, shortened: as §1
Mus musculus [12] = experiment: Effect on ocular HSV-2 reactivation in mice following intraperitoneal dosage at 200 mg/kg; expressed as HSV-2 positive cultures/15 mice; assay type: functional, Eye
Procedure, shortened: (§2)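 Female BALB/c mice, 6 weeks old, ocularly infected with HSV-2 strain G (Vero-grown) to establish trigeminal latency. Groups of 15 received a single ip dose as a corn oil suspension, with a corn oil-only group. Thirty minutes later they were immersed in 43 °C water for 10 min as hyperthermic stress. Eyes were swabbed after 24 h for infectious virus, and virus-positive cultures were counted per group.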

Mus musculus [13] = experiment: Effect on HSV-1 encephalitis in mice following intraperitoneal dosage at 100 mg/kg; expressed as number of survivors/10; assay type: functional; procedure, shortened: as §1
Mus musculus [14] = experiment: Effect on HSV-2 encephalitis in mice following intraperitoneal dosage at 100 mg/kg; expressed as mean day of death; assay type: functional; procedure, shortened: as §1
Mus musculus [15] = experiment: Effect on HSV-1 encephalitis in mice following intraperitoneal dosage at 200 mg/kg; expressed as mean day of death; assay type: functional; procedure, shortened: as §1
Mus musculus [16] = experiment: Effect ocular HSV-2 reactivation in mice following intraperitoneal dosage at 200 mg/kg; expressed as HSV-2 positive cultures/15 mice; assay type: functional, Eye; procedure, shortened: as §2
Thymidine kinase [17] = molecular target: T2, Thymidine kinase; experiment: Binding affinity for herpes simplex virus type 2 thymidine kinase; set-up: species or system Human alphaherpesvirus 2
Procedure, shortened: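 His-tagged recombinant HSV-2 TK, expressed in E. coli DH5α and purified on Ni-NTA. Incubated 15 min at 37 °C in 30 mM HEPES-K+ pH 7.5, 6 mM MgCl2, 6 mM ATP, 0.5 mM DTT, with several [3H-methyl]TdR concentrations and inhibitor diluted from DMSO stocks. Phosphorylated product retained on DEAE paper disks and counted by scintillation. Ki taken from double-reciprocal (Lineweaver-Burk) plots.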

Thymidine kinase [18] = molecular target: T1, Thymidine kinase; experiment: Binding affinity for herpes simplex virus type 1 thymidine kinase

Row | Compound | pIC50 (Thymidine kinase [1]) | pIC50 (Thymidine kinase [2]) | further results
1 | O=c1[nH]c(Nc2ccccc2)nc2c1ncn2CCO | 5.36 | – | –
2 | OCCN(CCO)CCCCn1cnc2c(O)nc(Nc3ccccc3)nc21 | 5.28 | 6.47 | –
3 | OCCC1CCCCN1CCCCn1cnc2c(O)nc(Nc3ccccc3)nc21 (stereo not given) | 6.11 | 7.19 | –
4 | CN(C)CCCCn1cnc2c(O)nc(Nc3ccccc3)nc21 | 5.44 | 6.21 | –
5 | Oc1nc(Nc2ccccc2)nc2c1ncn2CCCCN1CCCc2ccccc21 | 6.46 | 7.33 | –
6 | O=C(O)P(=O)(O)O [FOSCARNET] | – | – | Activity (Mus musculus [3]): 5; Activity (Mus musculus [4]): 17.8; Activity (Mus musculus [5]): 18.5; Activity (Mus musculus [6]): 7; Activity (Mus musculus [7]): 12.3; Activity (Mus musculus [8]): 4; Activity (Mus musculus [9]): 0; Activity (Mus musculus [10]): 6; Activity (Mus musculus [11]): 9.2; Activity (Mus musculus [12]): 7; Activity (Mus musculus [13]): 1; Activity (Mus musculus [14]): 15.2; Activity (Mus musculus [15]): 10.4
7 | COC1CCN(CCCCn2cnc3c(O)nc(Nc4ccccc4)nc32)CC1 | 5.64 | 6.85 | –
8 | Oc1nc(Nc2ccccc2)nc2c1ncn2CCCCN1CCC(N2CCCCC2)CC1 | 4.78 | 6.00 | –
9 | CC1CN(CCCCn2cnc3c(O)nc(Nc4ccccc4)nc32)CC(C)N1 (stereo not given) | 5.15 | 6.10 | –
10 | COC1CCCN(CCCCn2cnc3c(O)nc(Nc4ccccc4)nc32)C1 (stereo not given) | 5.60 | 6.82 | –
11 | Oc1nc(Nc2ccccc2)nc2c1ncn2CCCCN1CCCC1CN1CCCCC1 (stereo not given) | 6.00 | 6.89 | –
12 | Oc1nc(Nc2ccccc2)nc2c1ncn2CCCCN1CCC(O)CC1 | 5.09 | 6.15 | –
13 | Nc1nc2c(ncn2CCCCO)c(=O)[nH]1 | 4.22 | 3.80 | –
14 | O=c1[nH]c(Nc2ccccc2)nc2c1ncn2CCCCO | – | – | Activity (Mus musculus [3]): 6; Activity (Mus musculus [4]): 18; Activity (Mus musculus [6]): 9; Activity (Mus musculus [7]): 11; Activity (Mus musculus [8]): 9; Activity (Mus musculus [9]): 4; Activity (Mus musculus [10]): 10; Activity (Mus musculus [11]): 9.5; Activity (Mus musculus [12]): 4; Activity (Mus musculus [13]): 3; Activity (Mus musculus [14]): 15.7; Activity (Mus musculus [15]): 11.8
15 | Oc1nc(Nc2ccccc2)nc2c1ncn2CCCCN1CCCCC1c1ccccc1 (stereo not given) | 6.26 | 7.05 | –
16 | CN(c1ccccc1)c1nc2c(ncn2CCCCO)c(=O)[nH]1 | 4.80 | 4.43 | –

Row | Compound | pIC50 (Thymidine kinase [1]) | pIC50 (Thymidine kinase [2]) | further results
17 | O=C(O)CCCn1cnc2c(O)nc(Nc3ccccc3)nc21 | 6.00 | 6.15 | Activity (Mus musculus [12]): 11
18 | Cl.Cl.Oc1nc(Nc2ccccc2)nc2c1ncn2CCCCN1CCCCC1 | 5.80 | 6.66 | Activity (Mus musculus [9]): 0; Activity (Mus musculus [12]): 11; Activity (Mus musculus [14]): 15.2
19 | Nc1nc2c(ncn2COCCO)c(=O)[nH]1 [ACYCLOVIR] | – | – | Activity (Mus musculus [9]): 6; Activity (Mus musculus [11]): 13; Activity (Mus musculus [12]): 10; Activity (Mus musculus [13]): 7; Activity (Mus musculus [14]): 17.2
20 | OCCCCn1cnc2c(O)nc(Sc3ccccc3)nc21 | 6.30 | 5.70 | Activity (Mus musculus [16]): 10
21 | CCN(CC)CCCCn1cnc2c(O)nc(Nc3ccccc3)nc21 | 5.35 | 6.64 | –
22 | OCCCCCn1cnc2c(O)nc(Nc3ccccc3)nc21 | 4.82 | 4.27 | Activity (Mus musculus [9]): 1; Activity (Mus musculus [11]): 10.7; Activity (Mus musculus [12]): 8; Activity (Mus musculus [13]): 0; Activity (Mus musculus [14]): 11.2
23 | Oc1nc(Nc2ccccc2)nc2c1ncn2CCCCN1CCC(O)(c2ccc(Cl)c(C(F)(F)F)c2)CC1 | 5.70 | 6.70 | –
24 | N#CC1(c2ccccc2)CCN(CCCCn2cnc3c(O)nc(Nc4ccccc4)nc32)CC1 | 6.39 | 6.66 | –
25 | Cl.Cl.Oc1nc(Nc2ccccc2)nc2c1ncn2CCCCN1CCCC2CCCCC21 (stereo not given) | 6.82 | 7.89 | Activity (Mus musculus [4]): 15.4; pKi (Thymidine kinase [17]): 8.30; Activity (Mus musculus [8]): 0; Activity (Mus musculus [12]): 10; pKi (Thymidine kinase [18]): 7.52
26 | Oc1nc(Nc2ccccc2)nc2c1ncn2CCCCN1CCCC(O)C1 (stereo not given) | 5.24 | 6.51 | –
27 | O=c1[nH]c(Oc2ccccc2)nc2c1ncn2CCCCO | 6.12 | 5.05 | –
28 | OCCCn1cnc2c(O)nc(Nc3ccccc3)nc21 | 5.70 | 5.82 | Activity (Mus musculus [9]): 0; Activity (Mus musculus [11]): 9.7; Activity (Mus musculus [12]): 9; Activity (Mus musculus [13]): 1; Activity (Mus musculus [14]): 10.7
29 | C=CCN(CC=C)CCCCn1cnc2c(O)nc(Nc3ccccc3)nc21 | 5.68 | 6.38 | –
30 | CCN(C)CCCCn1cnc2c(O)nc(Nc3ccccc3)nc21 | 5.33 | 6.42 | –
31 | COCCCCn1cnc2c(=O)[nH]c(Nc3ccccc3)nc21 | 4.92 | 4.85 | –
